The values that follow come from ChEMBL document CHEMBL1126041, “Leukotriene B4 receptor antagonists: the LY255283 series of hydroxyacetophenones” (J Med Chem, 1992).

Experiment [1] concerns the target Leukotriene B4 receptor (Homo sapiens) (UniProt Q9NPC1+Q15722). Kind of experiment: Inhibition of [3H]LTB4 binding to leukotriene B4 receptor of human peripheral neutrophils (PMN) at a concentration of 0.1 uM. The format is protein assay. A digest of the protocol:
(§1)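 Neutrophils isolated by Ficoll-Hypaque centrifugation, dextran 70 sedimentation and hypotonic lysis (≥90% neutrophils, ≥90% viable), 2 × 10^7 cells/mL in Hank's balanced salt solution with 0.1% ovalbumin. Compound in DMSO plus 2.65 nM [3H]LTB4 (stock), 10 min at 4 °C. Cells spun through dibutyl/dinonyl phthalate (7:2), pellet counted by scintillation. Triplicate incubations averaged. Reported as % inhibition of specific binding; nonspecific binding taken with >2000-fold excess unlabeled LTB4.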

In experiment [2] the target is Leukotriene B4 receptor 1 (Homo sapiens) (UniProt Q15722). Kind of experiment: Inhibition of binding of [3H]LTB4 to the leukotriene B4 receptor of human peripheral neutrophils (PMN) at a concentration of 10 uM. A digest of the protocol: as §1
Leukotriene B4 receptor 1 (Homo sapiens), sequence (Q15722 whole entry): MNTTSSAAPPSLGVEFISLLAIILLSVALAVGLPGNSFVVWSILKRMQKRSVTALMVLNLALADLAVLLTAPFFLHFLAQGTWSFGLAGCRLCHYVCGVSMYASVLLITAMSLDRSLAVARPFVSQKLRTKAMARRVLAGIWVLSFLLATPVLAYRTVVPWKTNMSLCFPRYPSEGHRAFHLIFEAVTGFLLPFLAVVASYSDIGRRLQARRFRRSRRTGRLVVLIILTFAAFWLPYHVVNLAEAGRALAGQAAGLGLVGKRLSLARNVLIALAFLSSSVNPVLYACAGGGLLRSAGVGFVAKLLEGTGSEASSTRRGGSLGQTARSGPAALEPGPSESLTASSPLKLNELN
For experiment [3] the target is unchanged. The experiment in a line: Inhibition of [3H]LTB4 binding to leukotriene B4 receptor from human peripheral neutrophils (PMN), at a concentration of 1 uM. The method, boiled down:
as §1

Leukotriene B4 receptor (Homo sapiens), sequence (Q15722 whole entry, looked up): as the sequence (Q15722 whole entry) above
Leukotriene B4 receptor (Homo sapiens), sequence (Q9NPC1 whole entry, looked up): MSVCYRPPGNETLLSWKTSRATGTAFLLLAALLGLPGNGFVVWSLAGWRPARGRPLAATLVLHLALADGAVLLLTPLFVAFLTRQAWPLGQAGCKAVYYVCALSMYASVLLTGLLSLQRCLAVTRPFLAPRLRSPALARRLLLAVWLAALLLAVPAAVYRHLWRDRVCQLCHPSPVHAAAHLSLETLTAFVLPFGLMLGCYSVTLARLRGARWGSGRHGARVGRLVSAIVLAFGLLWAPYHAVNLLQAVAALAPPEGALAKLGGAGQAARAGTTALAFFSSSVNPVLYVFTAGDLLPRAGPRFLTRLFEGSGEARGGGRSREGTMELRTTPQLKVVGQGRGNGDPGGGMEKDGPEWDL

Usually inhibition stands for the change of the read-out against control, counted positive when it falls. As to `CCc1cc(C(C)=O)c(O)cc1OCCCC(C)(C)C(=O)O`, the inhibition in experiment [1] was 12%; in experiment [2], 89%; in experiment [3] it was 43%.
The like results for `CCc1cc(C(C)=O)c(O)cc1OCCCCCC(C)(C)C#N` were, in that order, 17%, 85% and 53%.
The matching figures for `CCc1cc(C(C)=O)c(O)cc1OCCCCCC(C)(C)c1nnnn1C`: 14%, 99% and 59%.
With `CCc1cc(C(C)=O)c(O)cc1OCCCC(C)(C)C#N`, the results for the inhibition in experiment [1], in experiment [2] and in experiment [3] were 13%, 85% and 46%, respectively.
Consider `CCc1cc(C(C)=O)c(O)cc1OCCCCCC(C)(C)c1nn[nH]n1`, for which the inhibition in experiment [1] was 56%; in experiment [2], 102%; in experiment [3], 93%.
On to `CCc1cc(C(C)=O)c(O)cc1OCCCCCCC(C)(C)C#N`, for which the inhibition in experiment [1] turned out to be 11%; in experiment [2], 65%; in experiment [3] it was 30%.
The matching figures for `CCc1cc(C(C)=O)c(O)cc1OCCCCCC(C)(C)C(=O)O`: 20%, 104% and 73%.
The matching figures for `C=CCc1cc(C(C)=O)c(O)cc1OCc1cccc(C#N)c1`: 25%, 71% and 58%.
The like results for `CCc1cc(C(C)=O)c(O)cc1OCCCCCCCC(C)(C)C#N` were, in that order, 6%, 66% and 29%.
On to `CCc1cc(C(C)=O)c(O)cc1OCCCC(C)(C)C(N)=O`, for which the inhibition in experiment [1] came to 16%; in experiment [2], 92%; in experiment [3], 51%.
The matching figures for `CCc1cc(C(C)=O)c(O)cc1OCCCCCC(C)(C)c1nnn(C)n1`: 16%, 95% and 66%.
With `CCc1cc(C(C)=O)c(O)cc1OCCCC(C)(C)c1nnn[nH]1`, the inhibition was found to be 28% in experiment [1], 100% in experiment [2] and 76% in experiment [3].
As for `CCc1cc(C(C)=O)c(O)cc1OCc1cccc(C#N)c1`, the inhibition worked out at 18% in experiment [1], 58% in experiment [2] and 61% in experiment [3].
Turning to `CCc1cc(C(C)=O)c(O)cc1OCCCCC(C)(C)C#N`, the inhibition in experiment [1] stood at 5%; in experiment [2] it was 79%; in experiment [3], 30%.
`CCc1cc(C(C)=O)c(O)cc1OCc1ccc(C#N)cc1`: the inhibition in experiment [1] worked out at 0%; in experiment [2], 7%; in experiment [3], 11%.
